Assay results from paper PMC5242338 (Molecular imaging and biology : MIB : the official …, 2016).
Where a SMILES comes first, the peptide text is derived from it. Bridges are numbered along the chain shown (N, C = ends). [ ]: non-standard residue; d: D form. The star is where a group is joined. NOTA = O=C(O)CN1CCN(CC(=O)O)CCN(CC(=O)*)CC1; 2Nal = N[C@@H](Cc1ccc2ccccc2c1)C(=O)O; Cit = NC(=O)NCCC[C@H](N)C(=O)O

Legend:
CHO-CXCR4 cells = experiment: Cell uptake, internalization and efflux of tracer; format: cell-based, Chinese hamster
Procedure, shortened: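 CHO-CXCR4 cells (F-12K, 10 % FBS) seeded at 1×10^5/well and given 11.1 kBq (0.3 µCi) tracer at 37 °C for 5–120 min. Blocking used 10 µg/well (22 µM) unlabeled peptide for 2 h. Cells were washed twice with cold PBS, lysed in 0.1 M NaOH and γ-counted. For internalization, an extra 1 min wash in 50 mM glycine/0.1 M NaCl, pH 2.8, was added. For efflux, cells were loaded for 2 h, then given tracer-free medium. Values are % of added activity, mean of three experiments ± SD.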

in vivo = experiment: in vivo; design: species or system mice; conditions: mouse, iv, 100 uCi/mouse, total radioactivity
CHO-CXCR4 and CHO tumors = format: in vivo, mice

## N=C(N)NCCC[C@H](NC(=O)[C@@H]1CSSC[C@H](NC(=O)[C@H](Cc2ccc3ccccc3c2)NC(=O)[C@H](CCCNC(=N)N)NC(=O)[C@H](CCCNC(=N)N)NC(=O)CN2CCN(CC(=O)O)CCN(CC(=O)O)CC2)C(=O)N[C@@H](Cc2ccc(O)cc2)C(=O)N[C@@H](CCCNC(N)=O)C(=O)N[C@@H](CCCCN)C(=O)N[C@H](CCCCN)C(=O)N2CCC[C@H]2C(=O)N[C@@H](Cc2ccc(O)cc2)C(=O)N[C@@H](CCCNC(=N)N)C(=O)N[C@@H](CCCNC(N)=O)C(=O)N1)C(N)=O [Al[^18F]NOTA-T140] ({NOTA}-RR[2Nal]CY[Cit]K[dK]PYR[Cit]CR-NH2; disulfide 4-13)
CHO-CXCR4 cells; 2 h, 10 µg/well (22 µM) unlabeled peptide
  cell uptake with blocking by unlabeled peptide: 5.11±0.35%
CHO-CXCR4 cells; 2 h, acid wash (glycine pH 2.8) removes surface-bound tracer
  share of the uptake due to internalization: ~50%
CHO-CXCR4 cells; after 2 h loading at 37 °C, medium replaced
  efflux from the cells: slow
In vivo; biodistribution: bone
  tissue uptake at 2 h: 2.95 ± 0.74 %ID/g
In vivo; biodistribution: kidneys
  tissue uptake at 2 h: 32.8 ± 2.62 %ID/g
In vivo; biodistribution: liver
  tissue uptake at 2 h: 34.2 ± 4.98 %ID/g
In vivo; biodistribution: spleen
  tissue uptake at 2 h: 6.37 ± 1.18 %ID/g
CHO-CXCR4 and CHO tumors; co-injection of 100 µg unlabeled peptide, PET 1 h post-injection
  reduction in CHO-CXCR4 tumor uptake on blocking: 50–60%
CHO-CXCR4 and CHO tumors; mouse, in vivo
  change of tracer uptake in the bone on blocking: significantly reduced
